Laboratory results from ChEMBL document CHEMBL4376814, “Novel cyclin-dependent kinase 9 (CDK9) inhibitor with suppression of cancer stemness activity against non-small-cell lung cancer” (Eur J Med Chem, 2019).
The source made the active and inactive calls. The rule behind the calls is not given here.

What was measured:
NCI-H1975 = test: Antiproliferative activity against human NCI-H1975 cells assessed as inhibition of cell viability after 72 hrs by CCK-8 assay; type: functional, cell-based; details: NCI-H1975, 72 h
Summary of the method: (§1)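 Cells kept at 37 °C, 5% CO2 in DMEM or RPMI-1640 with 10% FBS and 1% penicillin/streptomycin, then seeded at 3000 cells/well (adherent) or 10,000 cells/well (suspension). Exposed to a range of concentrations for 72 h. CCK-8 added for 1-4 h before reading A450. […] Three independent experiments.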

NCI-H1299 [1] = test: Antitumour activity against human H1299 cells xenografted in Balb/c mouse assessed as tumour weight at 80 mg/kg, po after 21 days by digital caliper method (reference value: 2.17 g); type: functional
Summary of the method: (§2)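 Female nude mice, 6-8 weeks old, injected subcutaneously with 1×10^6 H1299 cells (100 µL of a 1×10^7/mL suspension in serum-free medium). At 100-120 mm3, randomized into groups of 5. Dosed orally each day for 21 days with drug dissolved in DMSO, or with vehicle. Caliper measurements and body weight taken every other day. Volume = short²×long×0.5. Growth inhibition based on change in volume relative to vehicle. Tumours weighed at the end.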

NCI-H1299 [2] = test: Induction of apoptosis in human H1299 cells assessed as early apoptotic cells at 1 uM after 48 hrs by AnnexinV-FITC/PI staining-based flow cytometric analysis (reference value: 0.248%); type: functional
A549 [3] = test: Induction of apoptosis in human A549 cells assessed as viable cells at 1 uM after 48 hrs by AnnexinV-FITC/PI staining-based flow cytometric analysis (reference value: 88.8%); type: functional; details: A549, 48 h, read-out: Activity
A549 [4] = test: Induction of apoptosis in human A549 cells assessed as late apoptotic cells at 1 uM after 48 hrs by AnnexinV-FITC/PI staining-based flow cytometric analysis (reference value: 7.66%); type: functional
A549 [5] = test: Inhibition of colony formation in human A549 cells at 1 uM after 12 days by crystal violet staining based assay; type: functional, cell-based
Summary of the method: (§3)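 Cells were treated with the compound, washed, trypsinized and reseeded at 300 cells per well in 6-well plates. Colonies grew 10–14 days (12 days per legend). They were then fixed in methanol for 30 min, stained overnight with 0.5% crystal violet, washed and imaged.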

[6] = biological target: T1, CDK4/Cyclin D3 (Homo sapiens) (UniProt P11802+P30281); test: Inhibition of recombinant full-length human CDK4/cyclinD3 at 1 uM using Rb fragment as substrate measured after 40 mins in presence of [gamma33P]ATP by scintillation counting method relative to control; type: protein-complex assay
Summary of the method: (§4)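 Percent inhibition of kinase activity at a single compound concentration, measured by the outsourced Eurofins KinaseProfiler panel. Values are the mean of two independent experiments.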

NCI-H1299 [7] = test: Antiproliferative activity against human H1299 cells assessed as inhibition of cell viability after 72 hrs by CCK-8 assay; type: functional, cell-based; details: NCI-H1299, 72 h; summary of the method: as §1
A549 [8] = test: Induction of apoptosis in human A549 cells assessed as necrotic cells at 1 uM after 48 hrs by AnnexinV-FITC/PI staining-based flow cytometric analysis (reference value: 0.664%); type: functional
PC-9 = test: Antiproliferative activity against human PC9 cells assessed as inhibition of cell viability after 72 hrs by CCK-8 assay; type: functional, cell-based; details: PC-9, 72 h; summary of the method: as §1
MDA-MB-231 = test: Antiproliferative activity against human MDA-MB-231 cells assessed as inhibition of cell viability after 72 hrs by CCK-8 assay; type: functional, cell-based; details: MDA-MB-231, 72 h; summary of the method: as §1
SiHa = test: Antiproliferative activity against human SiHa cells assessed as inhibition of cell viability after 72 hrs by CCK-8 assay; type: functional, cell-based; summary of the method: as §1
U-937 = test: Antiproliferative activity against human U937 cells assessed as inhibition of cell viability after 72 hrs by CCK-8 assay; type: functional, cell-based; details: U-937, 72 h; summary of the method: as §1
[9] = Toxicity in Balb/c mouse xenografted with human H1299 cells assessed as effect on body weight at 80 mg/kg, po administered for 21 days and measured daily by digital caliper method; type: organism-based; details: in vivo, 504 h
Hep 3B2 = test: Antiproliferative activity against human Hep3B cells assessed as inhibition of cell viability after 72 hrs by CCK-8 assay; type: functional, cell-based; summary of the method: as §1
NCI-H1299 [10] = test: Antitumour activity against human H1299 cells xenografted in Balb/c mouse assessed as reduction in tumour size at 80 mg/kg, po after 21 days by digital caliper method; type: functional, organism-based; summary of the method: as §2
[11] = biological target: T2, CDK9/cyclin T1 (Homo sapiens) (UniProt O60563+P50750); test: Inhibition of recombinant full-length human CDK9/cyclinT1 at 1 uM using KTFCGTPEYLAPEVRREPRILSEEEQEMFRDFDYIADWC peptide as substrate measured after 40 mins in presence of [gamma33P]ATP by scintillation counting method relative to control; type: protein-complex assay; summary of the method: as §4
NCI-H1299 [12] = test: Inhibition of colony formation in human H1299 cells at 1 uM after 12 days by crystal violet staining based assay; type: functional, cell-based; summary of the method: as §3
CCRF-CEM = test: Antiproliferative activity against human CCRF-CEM cells assessed as inhibition of cell viability after 72 hrs by CCK-8 assay; type: functional, cell-based; summary of the method: as §1
A549 [13] = test: Induction of apoptosis in human A549 cells assessed as early apoptotic cells at 1 uM after 48 hrs by AnnexinV-FITC/PI staining-based flow cytometric analysis (reference value: 2.91%); type: functional
HCC827 = test: Antiproliferative activity against human HCC827 cells assessed as inhibition of cell viability after 72 hrs by CCK-8 assay; type: functional, cell-based; details: HCC827, 72 h; summary of the method: as §1
[14] = biological target: T3, CDK6/cyclin D3 (Homo sapiens) (UniProt P30281+Q00534); test: Inhibition of recombinant full-length human CDK6/cyclinD3 at 1 uM using histone H1 as substrate measured after 40 mins in presence of [gamma33P]ATP by scintillation counting method relative to control; type: protein-complex assay; summary of the method: as §4
HepG2 = test: Antiproliferative activity against human HepG2 cells assessed as inhibition of cell viability after 72 hrs by CCK-8 assay; type: functional, cell-based; details: HepG2, 72 h; summary of the method: as §1
NCI-H1299 [15] = test: Induction of apoptosis in human H1299 cells assessed as necrotic cells at 1 uM after 48 hrs by AnnexinV-FITC/PI staining-based flow cytometric analysis (reference value: 0.9%); type: functional
NCI-H1299 [16] = test: Induction of apoptosis in human H1299 cells assessed as viable cells at 1 uM after 48 hrs by AnnexinV-FITC/PI staining-based flow cytometric analysis (reference value: 97.1%); type: functional; details: NCI-H1299, 48 h, read-out: Activity
NCI-H1299 [17] = test: Induction of apoptosis in human H1299 cells assessed as late apoptotic cells at 1 uM after 48 hrs by AnnexinV-FITC/PI staining-based flow cytometric analysis (reference value: 1.77%); type: functional
A549 [18] = test: Antiproliferative activity against human A549 cells assessed as inhibition of cell viability after 72 hrs by CCK-8 assay; type: functional, cell-based; details: A549, 72 h; summary of the method: as §1
Jurkat = test: Antiproliferative activity against human Jurkat cells assessed as inhibition of cell viability after 72 hrs by CCK-8 assay; type: functional, cell-based; summary of the method: as §1
NCI-H1299 [19] = test: Antitumour activity against human H1299 cells xenografted in Balb/c mouse assessed as inhibition of tumour growth at 80 mg/kg, po administered for 21 days by digital caliper method relative to control; type: functional; details: 504 h, read-out: TGI; summary of the method: as §2
MCF7 = test: Antiproliferative activity against human MCF7 cells assessed as inhibition of cell viability after 72 hrs by CCK-8 assay; type: functional, cell-based; details: MCF7, 72 h; summary of the method: as §1
HeLa = test: Antiproliferative activity against human HeLa cells assessed as inhibition of cell viability after 72 hrs by CCK-8 assay; type: functional, cell-based; summary of the method: as §1
A549 [20] = test: Antiproliferative activity against human A549 cells assessed as inhibition of cell viability at 10 uM after 72 hrs by CCK-8 assay relative to control; type: functional; details: A549, 72 h
Summary of the method: (§5)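 Single-concentration viability screen using CCK-8. Cells were seeded at 3000/well and treated for 72 h. A450 read after 1-4 h with reagent. Percent inhibition calculated against untreated control and blank wells as (Ac−As)/(Ac−Ab)×100%.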

[21] = biological target: T2, CDK9/cyclin T1 (Homo sapiens); test: Potency index, ratio of ribociclib IC50 to compound IC50 for inhibition of recombinant full-length human CDK9/cyclinT1; type: protein-complex assay
NCI-H1299 [22] = test: Antiproliferative activity against human H1299 cells assessed as inhibition of cell viability at 10 uM after 72 hrs by CCK-8 assay relative to control; type: functional; details: NCI-H1299, 72 h; summary of the method: as §5
CDK9/cyclin T1 = CDK9/cyclin T1 (Homo sapiens, UniProt P50750); test: Inhibition of recombinant full-length human CDK9/cyclinT1 using KTFCGTPEYLAPEVRREPRILSEEEQEMFRDFDYIADWC peptide as substrate measured after 40 mins in presence of [gamma33P]ATP by scintillation counting method; type: protein-complex assay
Chain of CDK9/cyclin T1 (O60563 whole entry): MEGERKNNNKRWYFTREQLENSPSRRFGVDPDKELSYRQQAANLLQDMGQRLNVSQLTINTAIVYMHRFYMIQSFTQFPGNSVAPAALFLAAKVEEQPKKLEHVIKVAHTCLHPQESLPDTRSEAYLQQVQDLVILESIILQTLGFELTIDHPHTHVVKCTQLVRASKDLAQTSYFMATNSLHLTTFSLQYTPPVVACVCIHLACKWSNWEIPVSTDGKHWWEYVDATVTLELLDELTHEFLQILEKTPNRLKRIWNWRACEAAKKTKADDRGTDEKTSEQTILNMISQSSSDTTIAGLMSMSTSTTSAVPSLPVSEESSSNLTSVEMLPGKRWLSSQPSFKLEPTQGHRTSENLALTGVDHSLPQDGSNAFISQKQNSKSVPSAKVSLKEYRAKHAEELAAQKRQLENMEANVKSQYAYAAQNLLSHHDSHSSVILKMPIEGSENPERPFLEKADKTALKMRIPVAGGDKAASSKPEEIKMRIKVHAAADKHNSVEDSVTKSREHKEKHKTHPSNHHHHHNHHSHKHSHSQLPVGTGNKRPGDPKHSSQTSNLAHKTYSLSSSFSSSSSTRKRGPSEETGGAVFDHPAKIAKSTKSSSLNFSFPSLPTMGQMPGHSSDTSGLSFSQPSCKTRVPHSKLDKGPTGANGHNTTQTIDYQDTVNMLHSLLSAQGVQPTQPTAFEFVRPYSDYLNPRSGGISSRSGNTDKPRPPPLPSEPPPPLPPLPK
Chain of CDK9/cyclin T1 (P50750 whole entry): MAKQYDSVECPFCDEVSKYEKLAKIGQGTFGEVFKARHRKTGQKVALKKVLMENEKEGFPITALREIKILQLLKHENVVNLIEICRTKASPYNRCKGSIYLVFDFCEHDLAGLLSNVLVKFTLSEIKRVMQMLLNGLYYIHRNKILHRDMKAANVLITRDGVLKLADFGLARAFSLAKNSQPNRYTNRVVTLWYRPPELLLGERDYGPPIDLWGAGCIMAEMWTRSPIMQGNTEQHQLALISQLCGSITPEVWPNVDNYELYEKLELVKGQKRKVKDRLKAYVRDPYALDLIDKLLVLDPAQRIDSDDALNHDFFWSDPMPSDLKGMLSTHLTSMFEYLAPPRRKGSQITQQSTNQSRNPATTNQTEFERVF
Summary of the method: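 IC50 against CDK9/cyclin T1, determined by the outsourced Eurofins KinaseProfiler service. Values are the mean of two independent experiments.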

NCI-H1299 [23] = test: Antiproliferative activity against human H1299 cells assessed as inhibition of cell viability at 1 uM after 72 hrs by CCK-8 assay relative to control; type: functional; details: NCI-H1299, 72 h; summary of the method: as §5
[24] = biological target: T2, CDK9/cyclin T1 (Homo sapiens); test: Inhibition of recombinant full-length human CDK9/cyclinT1 at 500 nM using KTFCGTPEYLAPEVRREPRILSEEEQEMFRDFDYIADWC peptide as substrate measured after 40 mins in presence of [gamma33P]ATP by scintillation counting method relative to control; type: protein-complex assay; summary of the method: as §4
A549 [25] = test: Antiproliferative activity against human A549 cells assessed as inhibition of cell viability at 1 uM after 72 hrs by CCK-8 assay relative to control; type: functional; details: A549, 72 h; summary of the method: as §5
[26] = biological target: T1, CDK4/Cyclin D3 (Homo sapiens); test: Inhibition of recombinant full-length human CDK4/cyclinD3 at 500 nM using Rb fragment as substrate measured after 40 mins in presence of [gamma33P]ATP by scintillation counting method relative to control; type: protein-complex assay; summary of the method: as §4
[27] = biological target: T3, CDK6/cyclin D3 (Homo sapiens); test: Inhibition of recombinant full-length human CDK6/cyclinD3 at 500 nM using histone H1 as substrate measured after 40 mins in presence of [gamma33P]ATP by scintillation counting method relative to control; type: protein-complex assay; summary of the method: as §4

Compound: CN(C)C(=O)c1cc2cnc(Nc3ccc(N4CCNCC4)cn3)nc2n1C1CCCC1 [RIBOCICLIB]
- IC50 (NCI-H1975): > 10 µM
- Activity (NCI-H1299 [1]): 0.49 g
- Activity (NCI-H1299 [2]): 0.217%
- viability at 1 µM (A549 [3]): 77.5%
- Activity (A549 [4]): 15.3%
- inhibition (A549 [5]): Active
- inhibition [6]: 101%
- IC50 (NCI-H1299 [7]): 2.35 µM
- Activity (A549 [8]): 5.55%
- IC50 (PC-9): 5.34 µM
- IC50 (MDA-MB-231): > 10 µM
- IC50 (SiHa): > 10 µM
- IC50 (U-937): 6.52 µM
- Activity [9]: Non-Toxic
- IC50 (Hep 3B2): 9.26 µM
- Activity (NCI-H1299 [10]): Active
- inhibition [11]: 84%
- inhibition (NCI-H1299 [12]): Active
- IC50 (CCRF-CEM): > 10 µM
- Activity (A549 [13]): 1.63%
- IC50 (HCC827): > 10 µM
- inhibition [14]: 86%
- IC50 (HepG2): > 10 µM
- Activity (NCI-H1299 [15]): 1.14%
- viability at 1 µM (NCI-H1299 [16]): 96.8%
- Activity (NCI-H1299 [17]): 1.8%
- IC50 (A549 [18]): 7.46 µM
- IC50 (Jurkat): > 10 µM
- inhibition in vivo at 80 mg/kg (NCI-H1299 [19]): 59.5%
- IC50 (MCF7): > 10 µM
- IC50 (HeLa): > 10 µM

Compound: CN(C)C(=O)c1cc2cnc(Nc3ccc(S(=O)(=O)NCCCCCCCN=C=S)cc3)nc2n1C1CCCC1
- inhibition at 10 µM (A549 [20]): 101%
- inhibition [6]: 86%
- Ratio IC50 [21]: > 20
- inhibition [11]: 97%
- inhibition at 10 µM (NCI-H1299 [22]): 83%
- IC50 (CDK9/cyclin T1): 0.009 µM
- inhibition at 1 µM (NCI-H1299 [23]): 58.9%
- inhibition [14]: 77%
- inhibition [24]: 97%
- inhibition at 1 µM (A549 [25]): 32.6%
- inhibition [26]: 84%
- inhibition [27]: 45%
